The test system of series [1] is Mycobacterium tuberculosis. Description: Antimicrobial activity against Mycobacterium tuberculosis H37Rv after 9 to 12 days by CLSI microbroth dilution technique. The format is functional. A digest of the protocol:
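M. tuberculosis H37Rv grown in Middlebrook 7H9 with 10% OADC to OD600 0.4–0.6, frozen in aliquots of known CFU/mL. Compounds serially diluted in DMSO, added to 7H9 medium; 2×10^4 bacteria per well. Incubated at 37 °C for […]. MIC90 read visually as concentration inhibiting 90% of growth. Isoniazid control run in each experiment.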
On the technique in general: In broth dilution the organism is exposed to a series of concentrations in liquid medium.

The nature of series [2]: Cytotoxicity against african green monkey Vero cells after 72 hrs by alamar blue assay. It is filed as cell-based. The note with it: chlorocebus sabaeus, read-out: LD50. Summed up: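 Vero cells grown in phenol-free L15 medium with glutamine, penicillin-streptomycin and 10% bovine calf serum at 37°C. Compounds tested by microplate dilution for 72 h at 37°C. alamarBlue then added and plates incubated overnight at 37°C. Drug LD50 determined.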
A general note: Alamar Blue is a resazurin reagent that responds to reducing activity.

A short description of series [3]: Therapeutic index, CC50 for african green monkey Vero cells to MIC for Mycobacterium tuberculosis H37Rv. The format is cell-based.
The subject of another series is Mus musculus. Nature of the series: Toxicity in mouse assessed as death at 50 to 100 mg/kg. The format is organism-based. On the set-up: dose 50-100 mg/kg. Particulars: in vivo.

Molecules are shown by their SMILES. ≈ marks a conversion by molar mass, not a printed value. Some results are limits rather than exact numbers.

This is an account of results in ChEMBL document CHEMBL1151895, “Discovery, synthesis, and biological evaluation of piperidinol analogs with anti-tuberculosis activity” (Bioorg Med Chem, 2009).

On to `N#CC1(c2ccccc2)CCN(C[C@@H](O)COc2ccc(Cl)cc2)CC1`, for which the minimal inhibitory concentration (MIC) in series [1] was 25 µg/mL (≈ 67.4 µM).
In series [1], `O[C@@H](COc1ccc(OC(F)(F)F)cc1)CN1CCC(O)(c2ccc(Cl)c(C(F)(F)F)c2)CC1` displayed an MIC of 3.6 µg/mL (≈ 7.01 µM). The CC50 at 72 h in series [2] is 17.7 µg/mL (≈ 34.4 µM). Also, the selectivity ratio in series [3] worked out at 4.9.
In series [1], `O[C@@H](COc1ccc(Cl)cc1)CN1CCC(O)(c2ccc(Cl)c(C(F)(F)F)c2)CC1` showed an MIC of 1.4 µg/mL (≈ 3.02 µM). In series [2], the CC50 at 72 h came to 18.2 µg/mL (≈ 39.2 µM). Also, the selectivity ratio in series [3] was found to be 13.3. Further, in the series on Mus musculus, the Activity entry was “Toxic”.
The compound `O[C@H](COc1ccc(F)cc1)CN1CCC(O)(c2ccc(Cl)c(C(F)(F)F)c2)CC1` gave an MIC in series [1] of 3.9 µg/mL (≈ 8.71 µM). In addition, the CC50 at 72 h in series [2] turned out to be 25.8 µg/mL (≈ 57.6 µM). In addition, the selectivity ratio in series [3] amounted to 6.6.
In the same order, the values of `O[C@H](COc1ccccc1)CN1CCC(O)(c2ccc(Cl)c(C(F)(F)F)c2)CC1` are 8.3 µg/mL (≈ 19.3 µM), 34.9 µg/mL (≈ 81.2 µM) and 4.2.
For `Cc1cccc(C)c1OC[C@H](O)CN1CCC(O)(c2ccc(Cl)c(C(F)(F)F)c2)CC1`, in that order: 5.9 µg/mL (≈ 12.9 µM), 19.3 µg/mL (≈ 42.1 µM) and 3.3.
Turning to `O[C@H](COc1ccc(Cl)c(Cl)c1)CN1CCC(O)(c2ccc(Cl)c(C(F)(F)F)c2)CC1`, the MIC in series [1] was 7.3 µg/mL (≈ 14.6 µM). Moreover, the CC50 at 72 h in series [2] amounted to 18.7 µg/mL (≈ 37.5 µM). The selectivity ratio in series [3] was found to be 2.6.
For `O[C@H](COc1ccc(OC(F)(F)F)cc1)CN1CCC(O)(c2ccc(Cl)c(C(F)(F)F)c2)CC1`, in that order: 7.3 µg/mL (≈ 14.2 µM), 17.6 µg/mL (≈ 34.3 µM) and 2.4.
For `O[C@H](COc1ccc(C(F)(F)F)cc1)CN1CCC(O)(c2ccc(Cl)c(C(F)(F)F)c2)CC1`, in that order: 1.7 µg/mL (≈ 3.41 µM), 18.7 µg/mL (≈ 37.6 µM) and 11.
For `O[C@@H](COc1ccc(C(F)(F)F)cc1)CN1CCC(O)(c2ccc(Cl)c(C(F)(F)F)c2)CC1`, in that order: 5.2 µg/mL (≈ 10.4 µM), 18.3 µg/mL (≈ 36.8 µM) and 3.5.
In series [1], `O[C@@H](COc1ccc(F)cc1)CN1CCC(O)(c2ccc(Cl)c(C(F)(F)F)c2)CC1` gave an MIC of 10.4 µg/mL (≈ 23.2 µM). The CC50 at 72 h in series [2] was found to be 20.8 µg/mL (≈ 46.4 µM). In series [3], the selectivity ratio came out at 2.
For `Cc1cccc(C)c1OC[C@@H](O)CN1CCC(O)(c2ccc(Cl)c(C(F)(F)F)c2)CC1`, in that order: 4.7 µg/mL (≈ 10.3 µM), 19 µg/mL (≈ 41.5 µM) and 4.1.
In series [1], `O[C@@H](COc1ccc(Cl)cc1)CN1CCC(O)(c2cccc(C(F)(F)F)c2)CC1` gave a minimal inhibitory concentration (MIC) of 25 µg/mL (≈ 58.2 µM).
Same read-out and setting: as for `O[C@@H](COc1ccc(Cl)cc1)CN1CC=C(c2ccc(Cl)cc2)CC1`, the figure is over 200 µg/mL.
`O[C@H](COc1ccc(Cl)cc1)CN1CCC(O)(c2ccc(Cl)c(C(F)(F)F)c2)CC1` registered a minimum inhibitory concentration (MIC) in series [1] of 3.8 µg/mL (≈ 8.18 µM). Also, the CC50 at 72 h in series [2] worked out at 17.9 µg/mL (≈ 38.6 µM). Besides, the selectivity ratio in series [3] was 4.7.
In the same order, the values of `O[C@@H](COc1ccc(Cl)c(Cl)c1)CN1CCC(O)(c2ccc(Cl)c(C(F)(F)F)c2)CC1` are 3.1 µg/mL (≈ 6.22 µM), 18 µg/mL (≈ 36.1 µM) and 5.8.
For `O[C@@H](COc1ccccc1)CN1CCC(O)(c2ccc(Cl)c(C(F)(F)F)c2)CC1`, in that order: 18.8 µg/mL (≈ 43.7 µM), 27.7 µg/mL (≈ 64.4 µM) and 1.5.
For `O[C@@H](COc1ccc(Cl)cc1)CN1CCC(O)(c2ccc(Cl)cc2)CC1`, the MIC in series [1] was 25 µg/mL (≈ 63.1 µM).
Turning to `O[C@H](CSc1ccccc1)CN1CCC(O)(c2ccc(Cl)c(C(F)(F)F)c2)CC1`, in series [1], the MIC amounted to 5.2 µg/mL (≈ 11.7 µM). In series [2], the CC50 at 72 h came to 35.7 µg/mL (≈ 80.1 µM). Also, the selectivity ratio in series [3] turned out to be 6.8.
Compound `O[C@@H](COc1ccc(Cl)cc1)CN1CCC(O)(c2ccccc2)CC1` returned an MIC in series [1] of 100 µg/mL (≈ 276 µM).
In series [1], `O[C@@H](CSc1ccccc1)CN1CCC(O)(c2ccc(Cl)c(C(F)(F)F)c2)CC1` came in with an MIC of 8.3 µg/mL (≈ 18.6 µM). Moreover, the CC50 at 72 h in series [2] came out at 37.1 µg/mL (≈ 83.2 µM). The selectivity ratio in series [3] was determined as 4.4.
In the same order, the values of `OC(COc1ccccc1)CN1CCC(O)(c2ccc(Cl)c(C(F)(F)F)c2)CC1` (racemic) are 10.4 µg/mL (≈ 24.2 µM), 19.5 µg/mL (≈ 45.4 µM) and 1.9.
For `OC(COc1ccc(Cl)cc1)CN1CCC(O)(c2ccc(Cl)c(C(F)(F)F)c2)CC1` (racemic), in that order: 1.5 µg/mL (≈ 3.23 µM), 17.9 µg/mL (≈ 38.6 µM) and 11.9.

The term MIC denotes the smallest concentration in the dilution series that meets the test's criterion for growth inhibition.
